Source: PubChem
The list is not random: actives were taken first. Their share in the collection is about 5.5%.
STAT3 act – IL-6 driven STAT3 reporter potentiators, primary screen, U3A cells, luciferase, luminescence, MLSCN library | 0.91% of 190,000 active | activation (% of control), % at 5.6 µM | IL-6 STAT3-luciferase reporter; 100% = signal with IL-6 EC80 alone | AID 871, 2007;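 active = activation above the screen-wide mean of compound activation plus 3 SD, cut at about 130% in these data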
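system = STAT3-luciferase reporter U3A cells | reagent = IL-6 stimulus at 33 ng/mL final | timing = 1 h compound pre-exposure, 6 h IL-6 stimulation, 37 °C | measured by = luminescence | evaluation = % activation versus median of IL-6-stimulated wells | control set = IL-6-only wells as 100% reference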
STAT1 inh – STAT1 signaling inhibitors, primary screen, cell-based, HTS, luciferase reporter. inhibition, % at 5.5 µM. 0.35% of 200,000 active. NIH 3T3 STAT1-luciferase reporter, IFN-gamma, luminescence. AID 920, 2007;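 active = inhibition above a set limit, the mean inhibition across all tested compounds plus 3 SD, cut at about 34% in these data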
STAT1 act – STAT1 signaling activators, primary screen, cell-based, HTS, luciferase reporter. activation (% of control), % at 5.5 µM. 2.6% of 200,000 active. NIH 3T3 STAT1-luciferase reporter, IFN-gamma, luminescence; 100% = IFN-gamma alone, no compound;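 active = activation above the screen-wide mean activation plus 3 SD, cut at about 130% in these data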
STAT3 inh – IL-6 driven STAT3 reporter inhibitors, primary screen, U3A cells, luciferase, luminescence, MLSCN library | IL-6 STAT3-luciferase reporter; host cell line lacks STAT1 | inhibition, % at 5.5 µM | 0.89% of 190,000 active | AID 862, 2007;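 active = inhibition above the mean inhibition across all screened compounds plus 3 SD, cut at about 44% in these data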
KCC2 mod – KCC2 cotransporter modulators, thallium flux, primary screen, cell-based, HEK293 KCC2, FluoZin-2 fluorescence, MLSMR; Solute carrier family 12 member 5 (Homo sapiens), Q9H2X9; KCC2 cells, thallium flux FluoZin-2 fluorescence; B-score of Tl+ flux slope (higher = more flux/activation; lower = inhibition) at 10 µM; 2.2% of 190,000 active; AID 1456, 2008;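 active = thallium flux slope and its plate-corrected score both differing from the plate sample mean at a set confidence after two filtering rounds, in either direction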;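 note: slope of fluorescence scaled to starting intensity during 10 to 20 s after thallium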
HSV augment – enhancers of HSV replication in host cells, fold increase, host cell viability | maximum fold increase | AID 1956, 2009 | HSV replication augmentation in cells | 0.005% of 220,000 active; in the data active = maximum fold increase above about 1.5; inconclusive = no clear call, values can overlap the other calls; tested in PC3 cells
KCC2 secondary – KCC2 modulators in sodium-free buffer, confirmation, cell-based, HEK293 KCC2, thallium flux, secondary assay; shares compounds with KCC2 mod; FluoZin2 fluorescence; active compounds read high; normalised thallium flux (F/F0 slope) at 10 µM; 15% of 3,700 active;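 active = thallium flux slope above the same plate's solvent-only control mean plus 3 SD; inconclusive = the two replicate wells disagree; inactive = no significant difference from solvent-only control wells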
KCC2 bumet counter – thallium flux persisting under bumetanide in KCC2 cells, confirmation, counter-screen for KCC2 modulator project, cell-based, HEK293 KCC2, FluoZin2, secondary assay 3; shares compounds with KCC2 mod; HEK293-KCC2 + bumetanide/ouabain; active compounds read high; normalized thallium flux at 10 µM; 49% of 3,700 active; AID 1714, 2009;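 active = thallium entry rate above the same plate's blocked-transporter control wells by more than 3 SD; inconclusive = the two repeat wells disagree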;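 note: raw slope of fluorescence over initial fluorescence between 10 and 20 s after thallium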
KCC2 sec2 – KCC2 modulators without ouabain present, confirmation, cell-based, HEK293 KCC2, thallium flux, FluoZin2, secondary assay 2; shares compounds with KCC2 mod; thallium flux FluoZin2 fluorescence; actives lie on both sides; F/F0 rise rate, 10–20 s post-thallium; normalized thallium flux at 10 µM; 23% of 3,700 active; AID 1715, 2009;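 active = thallium flux slope more than 3 SD above or below the plate's solvent-only control mean, mostly below; inconclusive = the two repeat wells disagreed; inactive = no significant shift from solvent-only controls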
HEK293 Tl flux – thallium flux modulation in parental HEK cells, confirmation, counter-screen for KCC2 modulator project, cell-based, counterscreen 1; shares compounds with KCC2 mod; HEK293 parental cells, thallium flux FluoZin2, ouabain; baseline-ratio fluorescence slope, 10–20 s after thallium; thallium flux rate (normalised fluorescence) at 10 µM; 46% of 3,700 active;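 active = thallium flux rate significantly above the same plate's solvent-only control wells, beyond their mean plus 3 SD; inconclusive = the two replicate wells gave conflicting results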
KCC2 ouabain – KCC2 inhibitors and activators, ouabain retest, confirmation, HEK-KCC2 cells. shares compounds with KCC2 mod. HEK293-KCC2, thallium flux FluoZin2 fluorescence; bidirectional: low = inhibitor, high = activator. raw Tl+ flux slope (below DMSO = inhibition, above = activation) at 10 µM. 48% of 3,700 active. AID 1717, 2009;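 active = thallium flux slope beyond 3 SD from same-plate DMSO control mean in most replicates, usually higher, sometimes lower; inconclusive = repeat tests gave conflicting results; inactive = no significant difference from controls in most replicates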;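 note: slope of initial-normalized fluorescence between seconds 10 and 20 after thallium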
HEK counter2 – native HEK Tl+ uptake effects, second counter-screen – HEK cells, counterscreen 2, counter-screen for KCC2 modulator project, confirmation | 33% of 3,700 active | shares compounds with KCC2 mod | thallium flux slope at 10 µM | HEK293 parental, thallium flux FluoZin-2 fluorescence slope;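 active = thallium flux slope above the same plate's solvent-control mean plus 3 SD in both duplicate wells; inconclusive = duplicate wells that disagreed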;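 note: run without ouabain in cells lacking the KCC2 cotransporter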
Numbers stand for hits; n = inactive; u = inconclusive; x = no result shown.

SMILES	STAT3 act	STAT1 inh	STAT1 act	STAT3 inh	KCC2 mod	HSV augment	KCC2 secondary	KCC2 bumet counter	KCC2 sec2	HEK293 Tl flux	KCC2 ouabain	HEK counter2
CCN(CC)C(=S)NC(=O)c1ccc(F)cc1	n	n	n	n	34	n	n	0.052	0.049	0.033	0.047	0.042
Cc1ccc2c(Cl)cc(Cl)c(OCC(=O)NC3CCS(=O)(=O)C3)c2n1 (centres undefined)	n	n	n	n	10.5	n	n	0.019	n	0.0158	0.0223	0.0155
Cc1cccnc1CN1CCN(C(=O)c2cc(COc3ccc4ncccc4c3)on2)CC1	n	36	n	46	x	n	n	n	u	n	0.017	n
CN1CCN(C(=O)c2cc3c(C(F)(F)F)nn(C)c3s2)CC1	n	n	n	n	n	n	x	x	x	x	x	x
S=c1nc(Cc2ccc(Cl)cc2)[nH]c2ccccc12	n	n	n	n	66.6	n	0.0529	0.153	0.0437	0.0985	0.0848	0.0435
O=C1NC(=S)SC1=C1CCCC1	n	n	n	n	17.7	n	n	0.0283	0.0425	0.0286	0.0368	0.0319
C=CCn1c(Sc2nncn2C)nc2c1c(=O)[nH]c(=O)n2C	n	n	n	n	x	n	u	n	n	n	n	n
Cc1n[nH]c(=S)n1/N=C/c1cccc(OCc2ccccc2)c1	n	n	n	n	16	n	n	0.027	n	0.014	0.022	0.016
Cc1cc(Cl)ccc1OCc1n[nH]c(=S)n1C1CCCCC1	n	n	n	n	15.6	n	n	0.0409	0.0488	0.0403	0.0365	0.0312
Cc1ccc(C)c(N2CCN(C(=O)CCCn3c(=S)[nH]c4cc5c(cc4c3=O)OCO5)CC2)c1	n	n	n	n	3.4	n	n	0.016	n	0.01	u	n
CC(C)(C)NC(=O)CSc1nc(O)cc(=O)[nH]1	n	n	n	n	n	n	x	x	x	x	x	x
Cc1cc2cc(C(c3nnnn3Cc3ccccc3)N3CCc4ccccc43)c(=O)[nH]c2cc1C (centres undefined)	n	n	n	n	x	x	n	n	n	n	0.014	n
COC(=O)CN1C(=O)C2(C(C#N)=C(N)Oc3c2c(C)nn3-c2ccccc2)c2ccccc21 (centres undefined)	n	n	n	n	3.9	n	n	0.0057	n	n	n	n
CCN(CC)c1ccc2cc(-c3nc4ccccc4n3C)c(=O)oc2c1	144.9	n	136.3	n	x	x	0.00443	0.00034	0.022	0.00367	0.00811	u
COc1cccc2[nH]c3c(N4CCN(Cc5ccc6c(c5)OCO6)CC4)ncnc3c12	n	n	n	n	n	x	x	x	x	x	x	x
O=C(Cn1c(=S)[nH]c2ccccc2c1=O)NCCc1ccccc1	n	n	n	n	n	n	x	x	x	x	x	x
Cc1cc(C)n2nc(SCC(=O)N(C)c3c(N)n(Cc4ccccc4)c(=O)[nH]c3=O)nc2n1	n	n	n	n	n	n	x	x	x	x	x	x
O=C(CSc1nnc(SCC(=O)c2ccco2)s1)c1ccco1	n	n	n	n	n	n	x	x	x	x	x	x
COc1ccc(N/C(N)=N/c2nc(CSc3ccc(C)cc3)cc(=O)[nH]2)cc1	n	n	n	n	x	n	n	n	n	n	n	n
NC(=O)c1ccc(C(F)(F)F)n(Cc2cccc(Cl)c2)c1=O	n	n	n	n	n	n	x	x	x	x	x	x
CC(=O)N(C(C)=O)N1C(=O)C2C3c4ccccc4C(c4ccccc43)C2C1=O (centres undefined)	n	n	n	n	n	n	x	x	x	x	x	x
CC(C)c1nnc(NC(=O)c2c(O)c3cccc4c3n(c2=O)CCC4)s1	n	n	n	n	x	n	n	0.00899	n	n	0.0166	n
COc1ccccc1CNS(=O)(=O)c1c(C)[nH]c(=O)[nH]c1=O	n	n	n	n	x	n	x	x	x	x	x	x
COC(=O)N/N=C1\CCCc2ccccc21	n	n	n	n	n	n	x	x	x	x	x	x
Cc1cc(/C=C2/NC(=S)NC2=O)c(C)n1-c1cccnc1	n	n	n	n	n	n	x	x	x	x	x	x
SMILES	STAT3 act	STAT1 inh	STAT1 act	STAT3 inh	KCC2 mod	HSV augment	KCC2 secondary	KCC2 bumet counter	KCC2 sec2	HEK293 Tl flux	KCC2 ouabain	HEK counter2
CCOC(=O)c1sc(NC(=O)C2CC2)cc1C	n	n	n	n	n	n	x	x	x	x	x	x
Cc1cc(C)nc(NS(=O)(=O)c2ccc(NC(=O)CSc3nc(-c4ccccc4)c(C#N)c(=O)[nH]3)cc2)n1	n	n	n	n	n	n	x	x	x	x	x	x
N#Cc1nc(-c2ccc(F)cc2)oc1N1CCCC1	n	n	n	n	-5.7	x	n	n	n	n	n	n
Cc1ccc(N=Nc2ccc(O)c3ncccc23)cc1C	n	n	n	n	8.21	n	n	0.00773	n	0.0138	n	u
CCC(c1nnnn1CCOC)N1CCN(C(=O)c2ccco2)CC1 (centres undefined)	n	n	n	n	n	n	x	x	x	x	x	x
COc1ccc(C(=O)N2CCN(c3ncnc4c(-c5ccccc5)nsc34)CC2)cc1	n	n	n	n	x	x	x	x	x	x	x	x
CCCCOc1ccc(C(=O)NC)cc1	n	n	n	n	n	n	x	x	x	x	x	x
Cc1ccc2c(c1)C1CN(C)CCC1N2C(=S)NC(=O)c1ccc(Br)cc1 (centres undefined)	n	n	n	n	133	n	0.041	0.11	u	0.13	0.085	0.035
